Data on five compounds can be found in PMC9073044 (Saudi Journal of Biological Sciences, 2021).

The nature of data set [1]: Caco-2 cells monolayer transport study. In kind it is in vitro ADME. The conditions noted are these: human. An outline of the steps: (§1)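 Caco-2 cells seeded at 1 × 10^5/cm2 on 0.33 cm2 transwell inserts and grown 21 days in DMEM with 20% FBS; TEER >300 Ω•cm2. Monolayers were preincubated 30 min in 37 ℃ HBSS with 10 mM HEPES. Test compound at 12, 120 and 1200 μg/mL was run bidirectionally, ± GF120918, for 2 h. […] Lucifer yellow (20 μg/mL, AP→BL, fluorescence) checked tight junctions.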

The next data set concerns rats intestine. The data set can be described thus: In-situ single-pass intestinal perfusion. It counts as in vivo, SD rats.
In a further data set the test system is Caco-2 cells monolayer. The data set can be described thus: Caco-2 cells monolayer transport study. In kind it is in vitro ADME. An outline of the steps:
as §1

The conditions of data set [2]: ref Du et al., 2019, Yuen et al., 1995; cited from earlier work.
Another data set has as its system human DNA polymerase. The conditions noted are these: ref Reis et al., 2013; cited from earlier work.
In another data set the test system is Caco-2 cells. The data set can be described thus: Cytotoxicity by MTT assay. In kind it is cell-based. The conditions noted are these: lamivudine 12, 120 and 1200 μg/mL, 24 h. In short, it runs like this:
(§2)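 MTT assay: Caco-2 cells seeded at 5 × 10^3 per well in 96-well plates and incubated 24 h. Medium was replaced with test compound (12, 120 or 1200 μg/mL) for 24 h. MTT was then added for 4 h, the supernatant removed, formazan dissolved in DMSO, and absorbance read at 630 nm.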

A short description of data set [3]: Cytotoxicity by MTT assay. In kind it is cell-based. The conditions noted are these: human, Caco-2 cells. In short, it runs like this:
as §2

The mark [4] stands for this setting: Caco-2, with GF120918 (elacridar), 10 μM.

Where a name gives a salt, the structure may show the parent alone. Where only a bound is given, the exact number is not on record here.

Regarding `C[C@H]1O[C@@H](O[C@H]2[C@@H](O)C[C@H](O[C@H]3[C@@H](O)C[C@H](O[C@H]4CC[C@@]5(C)[C@H](CC[C@@H]6[C@@H]5C[C@@H](O)[C@]5(C)[C@@H](C7=CC(=O)OC7)CC[C@]65O)C4)O[C@@H]3C)O[C@@H]2C)C[C@H](O)[C@@H]1O` [Digoxin], in data set [1] (Caco-2), the Papp A→B at 2 h is 0.09 ± 0.005 ×10⁻⁶ cm/s; the apparent permeability from basolateral to apical (Papp B→A) at 2 h, 30 μg/mL came out at 11.9 ± 0.312 ×10⁻⁶ cm/s; the efflux ratio at 2 h, 30 μg/mL was 133. Also, in data set [1] (setting [4]), the Papp A→B at 2 h, 30 μg/mL worked out at 3.59 ± 0.128 ×10⁻⁶ cm/s; the basolateral-to-apical permeability (Papp B→A) at 2 h, 30 μg/mL came to 5.15 ± 0.058 ×10⁻⁶ cm/s; the efflux ratio at 2 h, 30 μg/mL was found to be 1.43.
In the case of `COCCc1ccc(OCC(O)CNC(C)C)cc1` (stereo not shown) [Metoprolol tartrate], in data set [1] (Caco-2), the Papp A→B at 2 h stood at 16 ± 0.652 ×10⁻⁶ cm/s. In the data set with rats intestine (control drugs, perfusion concentration 120 μg/mL, mean ± SD, n = 6), the Peff is recorded as 6.13 ± 2.49 ×10^-5 cm/s.
Regarding Lucifer yellow, in the data set with Caco-2 cells monolayer (lucifer yellow 20 μg/mL, AP-BL, without GF120918, 2 h), the “%lucifer yellow” value amounted to 0.81 ± 0.03%.
With `Nc1ccn([C@@H]2CS[C@H](CO)O2)c(=O)n1` [Lamivudine], in data set [2], the bioavailability entry is “exceed 80%”. In data set [1] (Caco-2), this compound showed an apical-to-basolateral permeability (Papp A→B) at 2 h, 12 μg/mL of 0.296 ± 0.005 ×10⁻⁶ cm/s; an apparent permeability from apical to basolateral (Papp A→B) at 2 h, 120 μg/mL of 0.297 ± 0.015 ×10⁻⁶ cm/s; a Papp A→B at 2 h, 1200 μg/mL of 0.285 ± 0.011 ×10⁻⁶ cm/s; a basolateral-to-apical permeability (Papp B→A) at 2 h, 12 μg/mL of 0.788 ± 0.044 ×10⁻⁶ cm/s. Moreover, in data set [1] (Caco-2), the Papp B→A at 2 h, 120 μg/mL amounted to 0.77 ± 0.027 ×10⁻⁶ cm/s and the Papp B→A at 2 h, 1200 μg/mL came to 0.737 ± 0.009 ×10⁻⁶ cm/s. In data set [1] (setting [4]), this compound displayed an apical-to-basolateral permeability (Papp A→B) at 2 h, 12 μg/mL of 0.307 ± 0.008 ×10⁻⁶ cm/s; an apical-to-basolateral permeability (Papp A→B) at 2 h, 120 μg/mL of 0.322 ± 0.007 ×10⁻⁶ cm/s; a Papp A→B at 2 h, 1200 μg/mL of 0.293 ± 0.004 ×10⁻⁶ cm/s; a Papp B→A at 2 h, 12 μg/mL of 0.548 ± 0.011 ×10⁻⁶ cm/s. In data set [1] (setting [4]), this compound had a Papp B→A at 2 h, 120 μg/mL of 0.519 ± 0.008 ×10⁻⁶ cm/s and a Papp B→A at 2 h, 1200 μg/mL of 0.531 ± 0.012 ×10⁻⁶ cm/s. Further, the “permeability in BCS” value in the data set with Caco-2 cells monolayer (from Papp on Caco-2 cells monolayer, between high- and low-permeability controls) is given as “moderate-permeability”. The “affinity in human DNA polymerase” value in the data set on human DNA polymerase is “low affinity”. Further, in the data set on Caco-2 cells, the “growth ability of Caco-2 cells” value is given as “did not significantly affect”. The compound further came in with a viability at 24 h, 1200 μg/mL in data set [3] of over 80%. In the data set on rats intestine (from Peff in SPIP), the “permeability in BCS” value was “moderate permeability”.
Consider `Nc1nc2c(ncn2COCCO)c(=O)[nH]1` [Acyclovir], for which the Papp A→B at 2 h in data set [1] (Caco-2) came out at 0.081 ± 0.011 ×10⁻⁶ cm/s.
